Drawing on ChEMBL document CHEMBL4229458, “Lipid accumulation inhibitory activities of novel isoxazole-based chenodeoxycholic acids: Design, synthesis and preliminary mechanism study” (Bioorg Med Chem Lett, 2018), this text covers Activity and inhibition for 12 compounds.

The target of series [1] is T1, Bile acid receptor (Homo sapiens) (UniProt Q96RI1).
T1 sequence (whole entry): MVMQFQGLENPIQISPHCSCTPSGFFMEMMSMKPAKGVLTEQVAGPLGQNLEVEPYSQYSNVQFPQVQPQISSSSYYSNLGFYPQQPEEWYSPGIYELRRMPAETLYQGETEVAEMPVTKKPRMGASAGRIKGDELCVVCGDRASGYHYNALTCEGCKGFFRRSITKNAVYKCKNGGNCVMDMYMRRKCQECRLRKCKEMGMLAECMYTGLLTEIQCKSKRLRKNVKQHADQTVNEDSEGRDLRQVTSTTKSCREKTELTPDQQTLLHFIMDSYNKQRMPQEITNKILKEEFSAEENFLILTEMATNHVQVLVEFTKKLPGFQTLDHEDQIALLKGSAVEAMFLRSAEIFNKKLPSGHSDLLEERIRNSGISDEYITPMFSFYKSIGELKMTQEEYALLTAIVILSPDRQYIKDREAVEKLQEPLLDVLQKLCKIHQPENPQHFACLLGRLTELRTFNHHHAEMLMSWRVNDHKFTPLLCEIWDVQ
Briefly: Activation of FXR in human HepG2 cells assessed as upregulation of SHP mRNA expression at 10 uM by RT-PCR method. The format is cell-based. Summed up:
(§1)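 HepG2 cells treated at 10 μM. mRNA of FXR, SHP and SREBP-1c quantified by real-time PCR against vehicle (0.1% DMSO). Mean ± SEM, n = 3.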

Series [2] has as its target T1, Bile acid receptor (Homo sapiens). Briefly: Activation of FXR in human HepG2 cells assessed as downregulation of SREBP-1c mRNA expression at 10 uM by RT-PCR method. The format is cell-based. Summed up:
as §1

The next series relates to HepG2. Briefly: Cytotoxicity against human HepG2 cells assessed as decrease in cell viability at 5 to 80 uM after 48 hrs by MTT assay. The format is cell-based. The following applies: hepg2, 48 h. Summed up:
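HepG2 cells exposed to 5, 10, 20, 40 and 80 μM for 48 h. Viability read by MTT.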
On the technique in general: Tetrazolium assays rely on reduction of a dye to a coloured formazan, in cell work by metabolically active cells.

In series [3] the target is T1, Bile acid receptor (Homo sapiens). Briefly: Activation of FXR in human HepG2 cells assessed as upregulation of FXR mRNA expression at 10 uM by RT-PCR method. The format is cell-based. The gist of the method: as §1
Series [4] concerns 3T3-L1. Briefly: Inhibition of lipid accumulation in mouse 3T3L1 cells at 10 uM by oil red o staining-based assay. The format is functional. The gist of the method: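 3T3-L1 preadipocytes differentiated for 6 days into mature adipocytes, then treated at 10 μM. Intracellular lipid stained with Oil Red O and quantified relative to vehicle. Mean ± SD of two independent experiments.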

Series [5] relates to 3T3-L1. Briefly: Cytotoxicity against mouse 3T3L1 cells assessed as decrease in cell viability at 40 uM after 48 hrs by MTT assay. The format is cell-based. Conditions: 3t3-l1, 48 h. The gist of the method:
(§2)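 3T3-L1 preadipocytes given 5, 10, 20 and 40 μM for 48 h, with 1% DMSO as control. Viability measured by MTT. Mean ± SD of two independent experiments.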

For series [6], the system named is 3T3-L1. The series can be described thus: Cytotoxicity against mouse 3T3L1 cells assessed as decrease in cell viability at 10 uM after 48 hrs by MTT assay. The following applies: 3t3-l1, 48 h. The format is cell-based. Summed up: as §2

Calls of active or inactive are those of the source. The calls are words filed in the database; no cut-off is given here.

Turning to `CC(C)c1onc(-c2c(Cl)cccc2Cl)c1COc1ccc(/C=C/c2cccc(C(=O)O)c2)c(Cl)c1`, the outcome in series [1], in series [2] and in series [3] was Active. In the series with HepG2, the Activity entry is recorded as “Non-Toxic”.

By inhibition is commonly meant the relative decrease from the control value, in per cent. As to `Cc1noc(C)c1C(=O)N[C@H]1CC[C@@]2(C)[C@@H](C1)C[C@@H](O)[C@@H]1[C@@H]2CC[C@]2(C)[C@@H]([C@H](C)CCC(=O)Nc3ccc(F)cc3)CC[C@@H]12`, in the series with 3T3-L1 [4], the inhibition entry was “Active”. Moreover, the Activity result with 3T3-L1 [5] and with 3T3-L1 [6] was “Non-Toxic” in each case.

As for `Cc1noc(C)c1C(=O)N[C@H]1CC[C@@]2(C)[C@@H](C1)C[C@@H](O)[C@@H]1[C@@H]2CC[C@]2(C)[C@@H]([C@H](C)CCC(=O)Nc3cccc(Cl)c3)CC[C@@H]12`, the inhibition entry with 3T3-L1 [4] was “Active”. In addition, the Activity result with 3T3-L1 [5] and with 3T3-L1 [6] was “Non-Toxic” in each case.

As to `Cc1noc(C)c1C(=O)N[C@H]1CC[C@@]2(C)[C@@H](C1)C[C@@H](O)[C@@H]1[C@@H]2CC[C@]2(C)[C@@H]([C@H](C)CCC(N)=O)CC[C@@H]12`, the inhibition result with 3T3-L1 [4] is “Active”. Besides, the Activity result in the series with 3T3-L1 [5] and in the series on 3T3-L1 [6] was “Non-Toxic” in each case.

As to `CCNC(=O)CC[C@@H](C)[C@H]1CC[C@H]2[C@@H]3[C@H](O)C[C@@H]4C[C@@H](NC(=O)c5c(C)noc5C)CC[C@]4(C)[C@H]3CC[C@]12C`, the inhibition entry in the series on 3T3-L1 [4] was “Active”. Also, the Activity entry with 3T3-L1 [5] and with 3T3-L1 [6] was “Non-Toxic” in each case.

For `CC(=O)Nc1ccc(NC(=O)CC[C@@H](C)[C@H]2CC[C@H]3[C@@H]4[C@H](O)C[C@@H]5C[C@@H](NC(=O)c6c(C)noc6C)CC[C@]5(C)[C@H]4CC[C@]23C)cc1`, in the series with 3T3-L1 [4], the inhibition entry is “Active”. Besides, the Activity entry in the series with 3T3-L1 [5] was “Toxic”; in the series on 3T3-L1 [6], “Non-Toxic”.

Take `Cc1noc(C)c1C(=O)N[C@H]1CC[C@@]2(C)[C@@H](C1)C[C@@H](O)[C@@H]1[C@@H]2CC[C@]2(C)[C@@H]([C@H](C)CCC(=O)NCC(=O)O)CC[C@@H]12`: the inhibition entry with 3T3-L1 [4] was “Active”. The Activity result in the series with 3T3-L1 [5] and with 3T3-L1 [6] was “Non-Toxic” in each case.

With `CNC(=O)CC[C@@H](C)[C@H]1CC[C@H]2[C@@H]3[C@H](O)C[C@@H]4C[C@@H](NC(=O)c5c(C)noc5C)CC[C@]4(C)[C@H]3CC[C@]12C`, the outcome in series [1], in series [2] and in series [3] was Active. In addition, in the series with 3T3-L1 [4], the inhibition at 10 µM worked out at 30.5%. For the same compound, the Activity result in the series on HepG2, in the series on 3T3-L1 [5] and with 3T3-L1 [6] was “Non-Toxic” throughout.

For the compound `COC(=O)CC[C@@H](C)[C@H]1CC[C@H]2[C@@H]3[C@H](O)C[C@@H]4C[C@@H](NC(=O)c5c(C)noc5C)CC[C@]4(C)[C@H]3CC[C@]12C`, the inhibition result in the series with 3T3-L1 [4] was “Active”. Also, the Activity result with 3T3-L1 [5] and with 3T3-L1 [6] was “Non-Toxic” throughout.

For `Cc1noc(C)c1C(=O)N[C@H]1CC[C@@]2(C)[C@@H](C1)C[C@@H](O)[C@@H]1[C@@H]2CC[C@]2(C)[C@@H]([C@H](C)CCC(=O)O)CC[C@@H]12`, the inhibition result in the series on 3T3-L1 [4] was “Active”. For the same compound, the Activity result with 3T3-L1 [5] and in the series on 3T3-L1 [6] was “Non-Toxic” in each case.

For the compound `Cc1noc(C)c1C(=O)N[C@H]1CC[C@@]2(C)[C@@H](C1)C[C@@H](O)[C@@H]1[C@@H]2CC[C@]2(C)[C@@H]([C@H](C)CCC(=O)Nc3ccc(Cl)cc3)CC[C@@H]12`, in the series with 3T3-L1 [4], the inhibition entry is “Active”. In addition, the Activity entry with 3T3-L1 [5] and in the series with 3T3-L1 [6] was “Non-Toxic” each time.

On to `C[C@H](CCC(=O)O)[C@H]1CC[C@H]2[C@@H]3[C@H](O)C[C@@H]4C[C@H](O)CC[C@]4(C)[C@H]3CC[C@]12C`, for which, in the series with 3T3-L1 [4], the inhibition entry is “Active”.
